The results in this text go back to ChEMBL document CHEMBL1149906, “Perennisosides I-VII, acylated triterpene saponins with antihyperlipidemic activities from the flowers of Bellis perennis” (2008).

Molecules are shown by their SMILES.

What all share (assay type): functional
Assay [1] has as its system Mus musculus. As to the kind of experiment: Inhibition of serum triglyceride elevation in olive oil-treated ddY mouse at 25 mg/kg, po after 4 hrs. A digest of the protocol:
(§1)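 Male ddY mice (25–30 g) fasted 24–26 h with free access to water, kept conscious. Test sample given orally, then olive oil 5 mL/kg po 30 min later. Blood drawn from the infraorbital venous plexus 2, 4 and 6 h after the olive oil. Serum TG measured by an enzymatic kit; n = 6 per group; means ± SEM.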

Assay [2] relates to Mus musculus. As to the kind of experiment: Inhibition of serum triglyceride elevation in olive oil-treated ddY mouse at 50 mg/kg, po after 6 hrs. An outline of the steps:
as §1

Assay [3] concerns Mus musculus. The experiment in a line: Inhibition of serum triglyceride elevation in olive oil-treated ddY mouse at 25 mg/kg, po after 6 hrs. A digest of the protocol: as §1
Assay [4] concerns Mus musculus. The experiment in a line: Inhibition of serum triglyceride elevation in olive oil-treated ddY mouse at 100 mg/kg, po after 4 hrs. An outline of the steps:
as §1

The test system of assay [5] is Mus musculus. As to the kind of experiment: Inhibition of serum triglyceride elevation in olive oil-treated ddY mouse at 50 mg/kg, po after 2 hrs. An outline of the steps: as §1
The subject of assay [6] is Mus musculus. As to the kind of experiment: Inhibition of serum triglyceride elevation in olive oil-treated ddY mouse at 100 mg/kg, po after 6 hrs. An outline of the steps: as §1
Assay [7] deals with Mus musculus. The experiment in a line: Inhibition of serum triglyceride elevation in olive oil-treated ddY mouse at 25 mg/kg, po after 2 hrs. A digest of the protocol:
as §1

For assay [8], the system named is Mus musculus. As to the kind of experiment: Inhibition of serum triglyceride elevation in olive oil-treated ddY mouse at 100 mg/kg, po after 2 hrs. An outline of the steps:
as §1

Assay [9] concerns Mus musculus. The experiment in a line: Inhibition of serum triglyceride elevation in olive oil-treated ddY mouse at 50 mg/kg, po after 4 hrs. An outline of the steps:
as §1

The test system of assay [10] is Mus musculus. As to the kind of experiment: Inhibition of serum triglyceride elevation in olive oil-treated ddY mouse at 6.25 mg/kg, po after 6 hrs.
The subject of assay [11] is Mus musculus. The experiment in a line: Inhibition of serum triglyceride elevation in olive oil-treated ddY mouse at 12.5 mg/kg, po after 2 hrs.
In assay [12] the test system is Mus musculus. As to the kind of experiment: Inhibition of serum triglyceride elevation in olive oil-treated ddY mouse at 12.5 mg/kg, po after 4 hrs.
Assay [13] has as its system Mus musculus. As to the kind of experiment: Inhibition of serum triglyceride elevation in olive oil-treated ddY mouse at 6.25 mg/kg, po after 2 hrs.
Assay [14] relates to Mus musculus. As to the kind of experiment: Inhibition of serum triglyceride elevation in olive oil-treated ddY mouse at 6.25 mg/kg, po after 4 hrs.
In assay [15] the test system is Mus musculus. As to the kind of experiment: Inhibition of serum triglyceride elevation in olive oil-treated ddY mouse at 12.5 mg/kg, po after 6 hrs.
Assay [16] concerns Mus musculus. As to the kind of experiment: Inhibition of serum triglyceride elevation in olive oil-treated ddY mouse at 250 mg/kg, po after 6 hrs.
Assay [17] deals with Mus musculus. As to the kind of experiment: Inhibition of serum triglyceride elevation in olive oil-treated ddY mouse at 125 mg/kg, po after 6 hrs.
In assay [18] the test system is Mus musculus. The experiment in a line: Inhibition of serum triglyceride elevation in olive oil-treated ddY mouse at 125 mg/kg, po after 4 hrs.
For assay [19], the system named is Mus musculus. As to the kind of experiment: Inhibition of serum triglyceride elevation in olive oil-treated ddY mouse at 500 mg/kg, po after 4 hrs.
The subject of assay [20] is Mus musculus. As to the kind of experiment: Inhibition of serum triglyceride elevation in olive oil-treated ddY mouse at 250 mg/kg, po after 4 hrs.
Assay [21] has as its system Mus musculus. As to the kind of experiment: Inhibition of serum triglyceride elevation in olive oil-treated ddY mouse at 500 mg/kg, po after 2 hrs.
In assay [22] the test system is Mus musculus. The experiment in a line: Inhibition of serum triglyceride elevation in olive oil-treated ddY mouse at 250 mg/kg, po after 2 hrs.
Assay [23] concerns Mus musculus. As to the kind of experiment: Inhibition of serum triglyceride elevation in olive oil-treated ddY mouse at 125 mg/kg, po after 2 hrs.
The test system of assay [24] is Mus musculus. As to the kind of experiment: Inhibition of serum triglyceride elevation in olive oil-treated ddY mouse at 500 mg/kg, po after 6 hrs.

For `CC(=O)OC[C@H]1O[C@@H](OC(=O)[C@]23CCC(C)(C)C[C@H]2C2=CC[C@@H]4[C@@]5(C)C[C@H](O)[C@H](O)[C@@](C)(COC(C)=O)[C@@H]5CC[C@@]4(C)[C@]2(C)CC3)[C@H](O[C@@H]2O[C@@H](C)[C@H](O)[C@@H](O)[C@H]2O)[C@@H](O[C@@H]2O[C@H](CO)[C@H](O)[C@H](O)[C@H]2O)[C@@H]1O` [PERENNISOSIDE II], the Activity in the assay with Mus musculus [1] was 147 mg/dL; in the assay with Mus musculus [2] it was 104.6 mg/dL; in the assay with Mus musculus [3], 87 mg/dL; in the assay on Mus musculus [4], 155.6 mg/dL; with Mus musculus [5], 232.5 mg/dL; in the assay on Mus musculus [6], 80.6 mg/dL. In addition, the Activity in the assay with Mus musculus [7] came to 204.6 mg/dL; in the assay on Mus musculus [8], 179.4 mg/dL; in the assay on Mus musculus [9] it was 180.4 mg/dL.
With `CCCCCCCCCCC[C@@H](C[C@@H]1OC(=O)[C@H]1CCCCCC)OC(=O)[C@H](CC(C)C)NC=O` [ORLISTAT], the Activity in the assay with Mus musculus [1] was determined as 132.2 mg/dL; in the assay with Mus musculus [10], 155.6 mg/dL; in the assay on Mus musculus [11], 187.9 mg/dL; in the assay with Mus musculus [3], 140.1 mg/dL; with Mus musculus [12], 176 mg/dL; in the assay with Mus musculus [13], 266.4 mg/dL. Besides, the Activity amounted to 179.3 mg/dL in the assay on Mus musculus [14], 189.7 mg/dL with Mus musculus [15] and 158.9 mg/dL with Mus musculus [7].
Regarding `CCOC(=O)C(C)(C)Oc1ccc(Cl)cc1` [CLOFIBRATE], the Activity is 443.3 mg/dL in the assay with Mus musculus [16]; 333.4 mg/dL in the assay on Mus musculus [17]; 295 mg/dL in the assay with Mus musculus [18]; 239.7 mg/dL with Mus musculus [19]; 340.5 mg/dL in the assay with Mus musculus [20]; 318.2 mg/dL with Mus musculus [21]. In addition, the Activity in the assay on Mus musculus [22] was 441.2 mg/dL; with Mus musculus [23] it was 377.5 mg/dL; in the assay with Mus musculus [24], 373.5 mg/dL.
On to `CC(=O)OC[C@H]1O[C@@H](OC(=O)[C@]23CCC(C)(C)C[C@H]2C2=CC[C@@H]4[C@@]5(C)C[C@H](O)[C@H](O)[C@@](C)(COC(C)=O)[C@@H]5CC[C@@]4(C)[C@]2(C)CC3)[C@H](O[C@@H]2O[C@@H](C)[C@H](O)[C@@H](O)[C@H]2O)[C@@H](O[C@@H]2O[C@H](CO)[C@@H](O)[C@H](O)[C@H]2O)[C@@H]1O` [PERENNISOSIDE I], for which the Activity was 357.7 mg/dL with Mus musculus [1]; 203.7 mg/dL with Mus musculus [2]; 222.7 mg/dL with Mus musculus [3]; 278.7 mg/dL in the assay on Mus musculus [4]; 326.9 mg/dL in the assay on Mus musculus [5]; 208.2 mg/dL with Mus musculus [6]. Moreover, the figures for the Activity in the assay with Mus musculus [7], with Mus musculus [8] and with Mus musculus [9] were 337 mg/dL, 135.7 mg/dL and 355.8 mg/dL, respectively.
